These results are taken from the RNAGym collection of RNA variant scans (doi:10.1126/science.aae0568).

Fewer inactive variants are shown than the library holds.

To fix the notation:
B1: tRNA (parent)
chain: GUUCCGUUGGCGUAAUGGUAACGCGUCUCCCUCCUAAGGAGAAGACUGCGGGUUCGAGUCCCGUACGGAACG

This series covers variants of B1. The experiment in a line: yeast fitness relative to wild type (ratio to wild type); higher = fitter; tRNA-Arg(CCU), competitive growth, 37 C, YPD. The method, boiled down: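 For this measurement, the tRNA-Arg(CCU) gene was varied by chemical synthesis at a 3% per-site mutation rate across 69 sites, and each variant was placed at the native genomic locus in Saccharomyces cerevisiae. The pooled strains went through a 24-hour competition in YPD at 37°C in six parallel replicates, with amplicons from start and end populations read by 100-nucleotide paired-end sequencing. Darwinian fitness relative to wild type followed from the change in each genotype's frequency. Genotypes needed ≥ 100 starting reads, and estimates < 0.5 were set to 0.5.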
In the case of GUUCCGUUGGCGUAGUGGUUACGCGUCUCCCUACUCAGGAGUAGACUGCGGGUUCGAGUCCCGUACGGAACG [A15G A20U C33A A36C A42U], the yeast fitness was not above 0.5.

In the case of GUUCCGUUGGCGUAGUGGUAGCGCGUCUCCCUCCUAAGGAGCAGAAUGCGGGUUCGAGUCCCGUACGGAACG [A15G A21G A42C C46A], the yeast fitness is not above 0.5. The value for GUUCCGUUGGCGUAGUGGUAACGCGUCUCCCUCCUCAGGAGAAGACUGCAGGUUCGAGUCCCGUACGGAACG [A15G A36C G50A] was not above 0.5; that for GUUCCGUUGGCGUAGUGGUCACGGGUCUCCCUCCUAAGGAGAAGACUGCGGGUUCGAGUCCCGUACGGAACG [A15G A20C C24G] was 0.626. Consider GUUCCGUUGGCGUAGUGGUACCGCGUCUCCCCCCUAAGGAGAAGACUGCGGGUUCGAGUCCCGAACGGAACG [A15G A21C U32C U64A], for which the yeast fitness was not above 0.5. For the variant GUUCCGUUGGCGUAGUGGUUACGCGUCUCCCUCCUAAGGAGAAGACUGCGGGUUCGUGUUCCGUACGGAACG [A15G A20U A57U C60U], the yeast fitness is not above 0.5. For the variant GUUCCGUUGGCGUAGUGGUUACGCGUCUCCCUCAUAAGGAGAAGACUGCGGGUUCGAGUACCGUACGGACCG [A15G A20U C34A C60A A70C], the yeast fitness is not above 0.5.

On to GUUCCGUUGGCGUAGUGGUACCGCGUCUCCCUCCUAAGCAGAAGGCUGCGGGCUCGAGUCCCGUACGGAACG [A15G A21C G39C A45G U53C], for which the yeast fitness is not above 0.5. For GUUCCGUUGGCGUAGUGGUUACGGGUCUCCCUCCUAAGGAGGAGACUGCGGGUCCGAGUCCCGUACGGAACG [A15G A20U C24G A42G U54C], the yeast fitness stood at 0.575.

Regarding GUUCCGUUGGCGUAGUGGUUACGCGUCUCCCUCCUAAGGAGAAGACUGCGGGUUCGAGUGCCGUACGGAACG [A15G A20U C60G], the yeast fitness is 0.542. As to GUUCCGUUGGCGUAGUGGUAACGCGUCUCCCUCCUAAGGAGAAGACUGCGGGUUCGGGUCCGGUAUGGAACG [A15G A57G C62G C66U], the yeast fitness was not above 0.5. Regarding GUUCCGUUGGCGUAGUGGUAACGCGUCUCCCUCCUACGGAGAAGACUGCCGGUUCGAGUCCCGUACGGAACG [A15G A37C G50C], the yeast fitness came out at 0.601. For GUUCCGUUGGCGUAGUGGUAACGCGUCUCCCUCCUAAGGAGAAGACUGCGGGUUCGAGUCCCGUACGGAACG [A15G], the yeast fitness was 0.987. Turning to GUUCCGUUGGCGUAGUGGUGACGCGUCUCCCUCCUAAGGAGAAGACUGAGGGUUCGAGUCCUAUACGGAACG [A15G A20G C49A C62U G63A], the yeast fitness was not above 0.5. For the variant GUUCCGUUGGCGUAGUGGUAAGGCGUCUCCCUCCUUAGGGGAAGACUGCGGGUUCGAGACCCGUACGGAACG [A15G C22G A36U A40G U59A], the yeast fitness is not above 0.5.

For GUUCCGUUGGCGUAGUGGUAACGCGUCUCCCUCCUAAGGGGAAGACUGCGGGUUCGAGUCCCGUACGGAACG [A15G A40G], the yeast fitness came to 0.758. In the case of GUUCCGUUGGCGUAGUGGUAACGCGUCUCCCUCCUAAGGAGCAGACUGCGGGUUCGAGUCCCGUACGGAACG [A15G A42C], the yeast fitness was determined as 0.863. For GUUCCGUUGGCGUAGUGGUACCGCGUCUCCCUCCUAAGGAGAAGACUGCGGGUGCGAGUCCCGUUCGGAACG [A15G A21C U54G A65U], the yeast fitness is not above 0.5.

Take GUUCCGUUGGCGUAGUGGUAACGCGUCUCCCUCCUCAGGAGAAGACACCGGGUGCGAGUCCCGUCCGGAACG [A15G A36C U47A G48C U54G A65C]: the yeast fitness is not above 0.5. Then GUUCCGUUGGCGUAGUGGUGACGCGUCUCCCUCCUAAGGAGAAGACUACGGGUUCGAGUCCCGUACGGAACG [A15G A20G G48A], with 0.738; and GUUCCGUUGGCGUAGUGGUAGCGCGUUUCCCUCCUAAGGAGAAGACCGCGGGUUCCGGUCCCGUAGGGAACG [A15G A21G C27U U47C G56C A57G C66G], with not above 0.5; and GUUCCGUUGGCGUAGUGGUCACGCGUCUCCCUCCUAAGGAGAAGACUGCGGGUACGAGUCCCGUACGGAACG [A15G A20C U54A], with not above 0.5.

Take GUUCCGUUGGCGUAGUGGUAACGCGUCUCCCUCCUAGAGAGAAGUCUGCGGGUUCGAGUCCCGUACGGAACG [A15G A37G G38A A45U]: the yeast fitness stood at 0.507. The value for GUUCCGUUGGCGUAGUGGUUACGCGUCUCCCUCAUAAGGAGAAGACUGCGGGUUCGAGUCCCGUACGGAACG [A15G A20U C34A] was not above 0.5; that for GUUCCGUUGGCGUAGUGGUAACGCGUCUCCCUCCUAAGGAGAAGACUGCGGGUUCGAGUCCCGUACGGCACG [A15G A69C] was 0.999; that for GUUCCGUUGGCGUAGUGGUAGCGCGUCUCCCUCGUAAGGAGAAGGCUGCGGGUUCGAGUCCCGUCCGGAACG [A15G A21G C34G A45G A65C] was 0.67.

Take GUUCCGUUGGCGUAGUGGUGACGCGUCUCCUUCCUAAGGAGAAGACUGCGGGUUCGAGUCCCGUACGGAACG [A15G A20G C31U]: the yeast fitness came to 0.59. Then GUUCCGUUGGCGUAGUGGUAACGCGUCUCCCUCCUAAGGAGAUGACUGCGGGUUCGAGUCCCGUACGGCACG [A15G A43U A69C], with 0.8; and GUUCCGUUGGCGUAGUGGUAUCGCGUCUCCCUCCUACGCAGAAGACUGCGGGUUCGUGUCCUGUACGGAACG [A15G A21U A37C G39C A57U C62U], with not above 0.5; and GUUCCGUUGGCGUAGUGGUAACGCGUCUCCCUCCUAGGGAGAAGACUGCGGGUUCGAGUCCCGUACGGAACG [A15G A37G], with 0.795.

As for GUUCCGUUGGCGUAGUGGUAACGCGUCUCCCUCCUACGGAGAAGACUGCGGGUUCGAGUCCCGUACGGAACG [A15G A37C], the yeast fitness was 0.666. As to GUUCCGUUGGCGUAGUGGUAACGCGUCUCCCUCCUAAGGGGAAGACUGCGGGUUCGAGUCCCGUGCGGAACG [A15G A40G A65G], the yeast fitness was 0.663. For GUUCCGUUGGCGUAGUGGUAGCGCGUCUCCCUCCUAAGGAGAAGACUGCGGGUUCGAGUCCCGUACGGAACG [A15G A21G], the yeast fitness came out at 1.02. The value for GUUCCGUUGGCGUAGUGGUGACGCGUCUCCCUCCUAAGGAGAAGACUGAGGGUUCGAGUCUAGUACCGAACG [A15G A20G C49A C61U C62A G67C] was not above 0.5; that for GUUCCGUUGGCGUAGUGGUAGCGCGUCUGCCUCCUAAGGAGGAGACUGCGGGUUAGAGUCCCGUACGGAACG [A15G A21G C29G A42G C55A] was not above 0.5. Then GUUCCGUUGGCGUAGUGGUAACGCGUCUCCCUCCUAAGGAGGAGCCUGCGGGUUCGAGUCCCGUACGGAACG [A15G A42G A45C], with 0.557; and GUUCCGUUGGCGUAGUGGUAACGCGUCUCCCUCCUAAGGAGCAGCCUACGGGUUCGAGUCCCGUACGGAACG [A15G A42C A45C G48A], with 0.63.
